In ChEMBL document CHEMBL4371071, “Muscarinic agonist, (±)-quinuclidin-3-yl-(4-fluorophenethyl)(phenyl)carbamate: High affinity, but low subtype selectivity for human M1 - M5 muscarinic acetylcholine receptors” (Bioorg Med Chem Lett, 2019):
pKi: −log10 of the molar value.

Experiments:
[1] = target: T1, Muscarinic acetylcholine receptor M1 (Homo sapiens, UniProt P11229); assay: Displacement of [3H]NMS from human M1 AChR expressed in CHO cell membranes after 1 to 2 hrs by liquid scintillation spectrometry method; format: cell-based
T1 sequence (P11229 whole entry): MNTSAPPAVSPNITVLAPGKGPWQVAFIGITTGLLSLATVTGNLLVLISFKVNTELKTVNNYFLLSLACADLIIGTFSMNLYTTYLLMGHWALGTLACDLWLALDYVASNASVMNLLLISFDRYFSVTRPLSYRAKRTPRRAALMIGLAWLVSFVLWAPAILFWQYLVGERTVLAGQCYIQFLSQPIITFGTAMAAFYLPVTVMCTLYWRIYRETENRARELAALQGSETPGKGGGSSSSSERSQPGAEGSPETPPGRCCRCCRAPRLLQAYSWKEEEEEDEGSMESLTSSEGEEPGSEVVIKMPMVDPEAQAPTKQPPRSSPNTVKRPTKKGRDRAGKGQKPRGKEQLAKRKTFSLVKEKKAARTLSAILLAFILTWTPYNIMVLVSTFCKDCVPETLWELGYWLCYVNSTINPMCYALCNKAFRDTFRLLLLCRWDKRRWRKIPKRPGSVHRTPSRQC

[2] = target: T2, Muscarinic acetylcholine receptor M2 (Homo sapiens, UniProt P08172); assay: Displacement of [3H]NMS from human M2 AChR expressed in CHO cell membranes after 1 to 2 hrs by liquid scintillation spectrometry method
T2 sequence (P08172 whole entry): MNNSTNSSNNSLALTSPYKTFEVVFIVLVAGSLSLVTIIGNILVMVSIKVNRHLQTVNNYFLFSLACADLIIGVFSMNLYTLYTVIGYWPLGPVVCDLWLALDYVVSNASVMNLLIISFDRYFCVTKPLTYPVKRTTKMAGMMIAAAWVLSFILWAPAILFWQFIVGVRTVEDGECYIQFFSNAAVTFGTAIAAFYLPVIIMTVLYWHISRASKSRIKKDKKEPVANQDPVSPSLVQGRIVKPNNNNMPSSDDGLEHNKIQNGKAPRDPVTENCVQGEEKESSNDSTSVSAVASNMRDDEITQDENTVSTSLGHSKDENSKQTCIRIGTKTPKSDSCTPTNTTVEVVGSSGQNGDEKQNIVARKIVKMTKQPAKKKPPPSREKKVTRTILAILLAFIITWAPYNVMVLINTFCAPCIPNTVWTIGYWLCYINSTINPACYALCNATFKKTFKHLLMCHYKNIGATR
Procedure, shortened: (§1)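 CHO membranes expressing the human subtype (20 µg protein/well) with 0.3 nM [3H]NMS and analog (1 nM–100 µM) in 50 mM Tris-HCl pH 7.4, 2 h at 25 °C. […] Filtered on GF/B, washed, counted by scintillation. IC50 taken from curves to give Ki; three independent experiments in duplicate.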

[3] = target: T3, Muscarinic acetylcholine receptor M2 (Homo sapiens) (UniProt P08172); assay: Displacement of [3H]NMS from human M2 AChR expressed in CHO cell membranes at 100 uM after 1 to 2 hrs by liquid scintillation spectrometry method relative to control
T3 sequence (whole entry): T2 sequence (P08172 whole entry)
Procedure, shortened: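 CHO membranes expressing the human subtype (20 µg protein/well) with 0.3 nM [3H]NMS and analog (1 nM–100 µM) in 50 mM Tris-HCl pH 7.4, 2 h at 25 °C. Filtered on GF/B, washed, counted by scintillation. IC50 taken from curves to give Ki; three independent experiments in duplicate.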

[4] = target: T4, Muscarinic acetylcholine receptor M3 (Homo sapiens, UniProt P20309); assay: Displacement of [3H]NMS from human M3 AChR expressed in CHO cell membranes after 1 to 2 hrs by liquid scintillation spectrometry method; format: cell-based
Target sequence in this assay (P20309 whole entry): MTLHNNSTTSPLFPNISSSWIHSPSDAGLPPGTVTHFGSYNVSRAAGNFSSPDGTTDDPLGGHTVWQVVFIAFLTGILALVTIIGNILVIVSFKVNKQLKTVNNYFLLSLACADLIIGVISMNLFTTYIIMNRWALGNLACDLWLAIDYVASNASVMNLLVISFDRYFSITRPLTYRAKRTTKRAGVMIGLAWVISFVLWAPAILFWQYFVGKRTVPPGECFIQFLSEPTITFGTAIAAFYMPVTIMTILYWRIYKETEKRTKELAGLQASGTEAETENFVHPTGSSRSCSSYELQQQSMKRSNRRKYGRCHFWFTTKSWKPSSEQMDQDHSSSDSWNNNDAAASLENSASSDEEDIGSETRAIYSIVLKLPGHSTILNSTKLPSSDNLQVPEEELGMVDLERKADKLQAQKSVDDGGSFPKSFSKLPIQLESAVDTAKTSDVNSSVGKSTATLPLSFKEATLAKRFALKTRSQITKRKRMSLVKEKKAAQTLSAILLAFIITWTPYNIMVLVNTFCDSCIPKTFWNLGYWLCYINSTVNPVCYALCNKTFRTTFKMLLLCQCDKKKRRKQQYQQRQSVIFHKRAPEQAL

[5] = target: T5, Muscarinic acetylcholine receptor M5 (Homo sapiens, UniProt P08912); assay: Displacement of [3H]NMS from human M5 AChR expressed in CHO cell membranes after 1 to 2 hrs by liquid scintillation spectrometry method
T5 sequence (P08912 whole entry): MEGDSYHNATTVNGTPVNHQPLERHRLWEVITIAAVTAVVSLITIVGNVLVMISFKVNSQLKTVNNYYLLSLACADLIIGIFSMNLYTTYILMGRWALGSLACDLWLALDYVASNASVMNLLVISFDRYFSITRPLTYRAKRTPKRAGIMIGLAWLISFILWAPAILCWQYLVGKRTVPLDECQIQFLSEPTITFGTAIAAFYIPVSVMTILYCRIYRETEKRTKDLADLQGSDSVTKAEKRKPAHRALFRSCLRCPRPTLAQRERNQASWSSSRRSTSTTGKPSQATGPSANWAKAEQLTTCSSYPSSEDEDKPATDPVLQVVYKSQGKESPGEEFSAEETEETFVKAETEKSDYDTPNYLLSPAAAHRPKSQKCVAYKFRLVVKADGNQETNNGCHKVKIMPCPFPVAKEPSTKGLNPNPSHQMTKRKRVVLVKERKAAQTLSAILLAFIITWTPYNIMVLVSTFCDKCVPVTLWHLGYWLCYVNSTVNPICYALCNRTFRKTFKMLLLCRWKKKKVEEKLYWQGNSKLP
Procedure, shortened: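 CHO membranes expressing human M5 (10 µg protein/well) with 0.3 nM [3H]NMS and analog (1 nM–100 µM) in 50 mM Tris-HCl pH 7.4, 2 h at 25 °C. Filtered on GF/B, counted by scintillation. IC50 converted to Ki; three independent experiments in duplicate.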

[6] = target: T6, Muscarinic acetylcholine receptor M5 (Homo sapiens) (UniProt P08912); assay: Displacement of [3H]NMS from human M5 AChR expressed in CHO cell membranes at 100 uM after 1 to 2 hrs by liquid scintillation spectrometry method relative to control
T6 sequence (whole entry): T5 sequence (P08912 whole entry)
Procedure, shortened: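 CHO membranes expressing human M5 (10 µg protein/well) with 0.3 nM [3H]NMS and analog (1 nM–100 µM) in 50 mM Tris-HCl pH 7.4, 2 h at 25 °C. […] Filtered on GF/B, counted by scintillation. IC50 converted to Ki; three independent experiments in duplicate.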

[7] = organism: Homo sapiens; assay: Selectivity ratio of Ki for displacement of [3H]NMS from human M1 AChR expressed in CHO cell membranes to Ki for displacement of [3H]NMS from human M5 AChR expressed in CHO cell membranes
[8] = organism: Homo sapiens; assay: Selectivity ratio of Ki for displacement of [3H]NMS from human M2 AChR expressed in CHO cell membranes to Ki for displacement of [3H]NMS from human M3 AChR expressed in CHO cell membranes
[9] = target: T7, Muscarinic acetylcholine receptor M1 (Homo sapiens) (UniProt P11229); settings: CHO, at 100 µM
T7 sequence (whole entry): T1 sequence (P11229 whole entry)

[10] = target: T4, Muscarinic acetylcholine receptor M3; settings: CHO, at 100 µM
Target sequence in this assay (P20309 whole entry, looked up): as the sequence (P20309 whole entry) above

[11] = target: T8, Muscarinic acetylcholine receptor (Rattus norvegicus) (UniProt P08482+P08483+P08485+P08911+P10980); settings: 1 uM
[12] = target: T8, Muscarinic acetylcholine receptor (Rattus norvegicus); settings: 10 uM
[13] = target: T9, Muscarinic acetylcholine receptor M4 (Homo sapiens, UniProt P08173); assay: Displacement of [3H]NMS from human M4 AChR expressed in CHO cell membranes after 1 to 2 hrs by liquid scintillation spectrometry method
T9 sequence (P08173 whole entry): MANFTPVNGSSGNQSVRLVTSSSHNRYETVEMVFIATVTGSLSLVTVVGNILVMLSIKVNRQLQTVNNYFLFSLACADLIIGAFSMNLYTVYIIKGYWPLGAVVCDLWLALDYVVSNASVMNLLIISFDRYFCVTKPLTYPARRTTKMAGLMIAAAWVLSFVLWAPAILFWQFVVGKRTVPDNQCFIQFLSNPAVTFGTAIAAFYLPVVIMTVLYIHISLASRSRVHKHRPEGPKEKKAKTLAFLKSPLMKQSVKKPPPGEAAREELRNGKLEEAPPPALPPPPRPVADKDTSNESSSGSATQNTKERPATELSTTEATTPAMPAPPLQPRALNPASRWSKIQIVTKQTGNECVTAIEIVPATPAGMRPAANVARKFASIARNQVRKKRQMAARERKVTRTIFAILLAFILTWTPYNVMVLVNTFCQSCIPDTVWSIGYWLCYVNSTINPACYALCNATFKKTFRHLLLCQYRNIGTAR
Procedure, shortened: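 Human M4-expressing CHO membranes (20 µg protein/well) incubated 2 h at 25 °C with 0.3 nM [3H]NMS and analog (1 nM–100 µM) in 50 mM Tris–HCl pH 7.4. […] Filtered, washed, counted by scintillation. IC50 taken from inhibition curves, Ki from three independent duplicate experiments (mean ± SEM).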

[14] = target: T10, Muscarinic acetylcholine receptor M4 (Homo sapiens) (UniProt P08173); assay: Displacement of [3H]NMS from human M4 AChR expressed in CHO cell membranes at 100 uM after 1 to 2 hrs by liquid scintillation spectrometry method relative to control; procedure, shortened: as §1
T10 sequence (whole entry): T9 sequence (P08173 whole entry)

| SMILES | pKi [1] | pKi [2] | Imax [3] [%] | pKi [4] | pKi [5] | Imax [6] [%] | Ratio Ki [7] | Ratio Ki [8] | Imax [9] [%] | Imax [10] [%] | inhibition [11] [%] | inhibition [12] [%] | pKi [13] | Imax [14] [%] |
| --- | --- | --- | --- | --- | --- | --- | --- | --- | --- | --- | --- | --- | --- | --- |
| COc1ccc(COC(=O)N(c2ccccc2)C2CN3CCC2CC3)cc1F (centres undefined) | 7.15 | 7.00 | 98.8 | 7.30 | 7.40 | 96.7 | 1.5 | 1.8 | 99.5 | 100 | – | – | – | – |
| CN1[C@@H]2C[C@H](OC(=O)[C@H](CO)c3ccccc3)C[C@H]1[C@@H]1O[C@@H]12 | – | – | – | – | – | – | – | – | – | – | 51 | 59 | – | – |
| O=C(OCc1ccc(Cl)c(Cl)c1)N(c1ccccc1)C1CN2CCC1CC2 (centres undefined) | 7.22 | 6.66 | 97.5 | 7.15 | 7.22 | 98.6 | 0.9 | 3.3 | 100 | 95.8 | – | – | – | – |
| O=C(OCc1ccc2c(c1)OCO2)N(c1ccccc1)C1CN2CCC1CC2 (centres undefined) | 7.52 | 7.52 | 99.4 | 7.72 | 7.40 | 99.7 | 0.8 | 1.7 | 100 | 99.9 | – | – | – | – |
| COc1ccc(CCN(C(=O)OC2CN3CCC2CC3)c2ccccc2)cc1 (racemic) | 8.00 | 6.89 | 99.7 | 8.10 | 8.00 | 100 | 1 | 17.1 | 100 | 99.9 | – | – | 7.60 | 99.9 |
| Cc1ccc(COC(=O)N(c2ccccc2)C2CN3CCC2CC3)cc1F (centres undefined) | 7.40 | 7.52 | 99.7 | 7.70 | 7.52 | 97.4 | 1.2 | 1.3 | 100 | 99 | – | – | – | – |
| O=C(OCCCc1ccc(Cl)c(Cl)c1)N(c1ccccc1)C1CN2CCC1CC2 (centres undefined) | 6.77 | 6.52 | 99.9 | 7.22 | 6.89 | 99.4 | 1.3 | 4.7 | 100 | 100 | – | – | – | – |
| COc1ccc(CCN(C(=O)OC2CN3CCC2CC3)c2ccccc2)cc1OC (racemic) | 7.02 | 6.46 | 98.6 | 7.22 | 7.19 | 99.8 | 1.5 | 5.7 | 100 | 99.7 | – | – | – | – |
| O=C(OCCCc1ccc(F)c(F)c1)N(c1ccccc1)C1CN2CCC1CC2 (centres undefined) | 6.52 | – | – | 6.66 | 7.00 | 99.4 | 3 | – | 100 | 99.5 | – | – | – | – |
| Cc1ccc(CCCOC(=O)N(c2ccccc2)C2CN3CCC2CC3)cc1F (centres undefined) | 6.70 | – | – | 6.89 | 6.89 | 99.9 | 1.5 | – | 100 | 100 | – | – | – | – |
| CN1CCCC(OC(=O)N(CCc2ccc(F)cc2)c2ccccc2)C1 (centres undefined) | 6.92 | – | – | 6.46 | 6.82 | 99.9 | 0.8 | – | 99.9 | 99 | – | – | – | – |
| O=C(OCc1ccccc1)N(c1ccccc1)C1CN2CCC1CC2 (centres undefined) | 6.72 | 6.92 | 99.4 | 7.05 | 6.82 | 97.2 | 1.3 | 1.2 | 99.5 | 98.6 | – | – | – | – |
| COc1ccc(CCCOC(=O)N(c2ccccc2)C2CN3CCC2CC3)cc1OC (centres undefined) | 5.84 | – | – | 5.81 | 5.79 | 99 | 0.9 | – | 97.1 | 96.3 | – | – | – | – |
| O=C(OCCc1ccccc1)N(c1ccccc1)C1CN2CCC1CC2 (centres undefined) | 6.10 | – | – | 6.52 | 6.59 | 96.9 | 3 | – | 88.5 | 99.1 | – | – | – | – |
